CSN deneddyl inh: inhibitors of CSN-mediated cullin deneddylation, primary screen, biochemical, fluorescence polarization, uHTS | Purified CSN, SCF-Nedd8-OG deneddylation | inhibition, % at 12.5 µM | 0.38% of 360,000 active | AID 651999, 2013;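 active = pattern-corrected inhibition above about 35%, with an unprinted fluorescence ratio check between 0.5 and 1.5, limit read from the data, passing the limit was not always enough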;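 note: 0% = enzyme with substrate and 100% = substrate without enzyme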
Target sequence (Q92905 whole entry, looked up, one chain of several): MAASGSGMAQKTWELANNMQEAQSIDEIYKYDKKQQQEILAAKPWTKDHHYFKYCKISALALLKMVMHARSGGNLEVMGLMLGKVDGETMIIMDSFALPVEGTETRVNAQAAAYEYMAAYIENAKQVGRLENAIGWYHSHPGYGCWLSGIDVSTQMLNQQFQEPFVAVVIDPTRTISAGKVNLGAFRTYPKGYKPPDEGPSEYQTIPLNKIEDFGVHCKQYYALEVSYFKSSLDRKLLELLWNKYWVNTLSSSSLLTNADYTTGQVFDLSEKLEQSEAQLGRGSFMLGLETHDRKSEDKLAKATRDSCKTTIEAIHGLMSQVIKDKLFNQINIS
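Assay system: purified human Csn5 enzyme expressed in HEK293T cells; measure: % inhibition; also added: SCFSkp2-Nedd8OG substrate at 10 nM final; technique: fluorescence polarization; times: reaction 90 min, room temperature; medium: Tris buffer pH 7.5, NaCl, DTT, Tween-20, trehalose, ovalbumin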
Rpn11 block: Rpn11 (PSMD14) deubiquitinase inhibitors, primary screen, biochemical, fluorescence polarization, uHTS; 26S proteasome non-ATPase regulatory subunit 14 (Homo sapiens), O00487; human 26S proteasome, Ub4-pepOG fluorescence polarization; 20S core pre-blocked with epoxomicin; calls only at 20 µM; 0.59% of 360,000 active;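 active = inhibition at 20 µM, scaled to each plate's controls, above about 33%, limit read from the data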
TPT1 inhibitor: Candida albicans TPT1 enzyme inhibitors, primary screen, biochemical, fluorescence polarization; AID 1962, 2009; inhibition, % at 5 µM; recombinant caTPT1, FP RNA substrate dephosphorylation; 0.81% of 300,000 active;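 active = inhibition above the mean of all tested compounds plus 3 SD, set per screening campaign, cut at about 24% in these data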;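 note: plate controls were DMSO alone for no effect and ferristatin control at 100 nM for full effect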
HNF4A DNA FP: change in binding of human HNF4A to DNA, primary screen, biochemical, fluorescence polarization, FITC-DNA; 1 h; activity change, % at 10 µM; 0.3% of 360,000 active; AID 1224865, 2016; in the data active = activity change above about 30%, passing the limit was not always enough
An asterisk follows results filed as active; i = inactive; . = no result shown; + = active, no number. In the library only some 1.5% were active in any assay of this set; here they are far more common.

SMILES | CSN deneddyl inh | Rpn11 block | TPT1 inhibitor | HNF4A DNA FP
Cc1ccc2nc(N3C(=O)C(O)=C(C(=O)c4cc5ccccc5o4)C3c3cccs3)sc2c1 (centres undefined) | 8 | + | 2 | 10
O=[N+]([O-])c1ccc(OCCO)c(P(=O)(c2ccccc2)c2ccccc2)c1 | 3 | i | -1 | 2
Cc1nn(CC(C)C)c(Cl)c1C(=O)N(c1ccc(Cl)cc1F)S(C)(=O)=O | 0 | i | -1 | -1
COC12CC(=O)C(C(C)=O)=C(O)C1(C)c1c(O)c(C)c(O)c(C(C)=O)c1O2 (centres undefined) | 43* | . | . | 65*
CCOc1ccc2c(c1)S/C(=C\c1cccs1)C(=O)N2 | 40* | i | 11 | 8
CN(C)c1ccc(C2(c3ccc(N(C)C)cc3)OC(=O)c3cc(N)ccc32)cc1 | 2 | i | 1 | -4
O=C1c2ccccc2NC(c2cccc(Cl)c2)N1N=C1CCCCCC1 (centres undefined) | 57* | i | 2 | -3
CCOC(=O)C1=C(O)/C(=C/c2ccccn2)SC1=Nc1ccc(Cl)cc1 | -3 | i | 1 | 0
CCOc1ncccc1C(=O)N1CCN(c2ccc(C(F)(F)F)cn2)CC1 | -16 | i | -1 | 91*
COc1cc2cc(Oc3ccc4ccc(=O)oc4c3)c(=O)oc2cc1O[C@@H]1O[C@H](CO)[C@@H](O)[C@H](O)[C@H]1O | 38* | i | . | -27
COc1ccc(OC)c(/C=C2\S/C(=N/NC(=O)c3ccc4ccccc4c3)NC2=O)c1 | 51* | . | 7 | 1
Clc1cccc(-c2nc3ccc(Br)cn3c2Cc2ccsc2)c1 | 1 | i | . | 35*
CC1CN(S(=O)(=O)c2cccc(C(=O)N(C)C3CCCCC3)c2)CC(C)O1 (centres undefined) | -1 | i | . | 1
CC(=O)c1ccc(N2CCN(C(=O)C3CCN(S(=O)(=O)Cc4ccccc4)CC3)CC2)cc1 | 92* | i | 2 | 6
N#C/C(=C/C1=C(N2CCOCC2)C(=C/c2ccccc2)/CC1)C(=O)Nc1ccccc1F | 58* | . | . | 84
O=C(NCc1ccccc1)C(c1cc2ccccc2o1)n1c(=O)c(-c2ccco2)nc2ccccc21 (centres undefined) | 28 | . | . | 37*
COc1ccc(N/C=C\C(=O)c2ccc(C)cc2)cc1OC | 31 | . | 2 | 4
CSC1=C(C#N)C(c2ccncc2)C(C(=O)Nc2ccccc2)=C(C)N1 (centres undefined) | 93* | i | -1 | -2
O=C(NCCc1ccccc1)C(c1ccccc1F)N(C(=O)c1csnn1)C1CC1 (centres undefined) | 6 | i | -5 | 11
C=CC[n+]1c(-c2ccccc2)csc1NC(C)(C)C | 4 | i | -3 | 3
CC(=O)c1ccc(NC(=O)c2cccc(N3C(=O)c4ccccc4C3=O)c2)cc1 | 132 | + | 1 | 165
CCN(CC)c1cccc(OCC(=O)N2c3ccccc3CC2C)c1 (centres undefined) | 1 | i | . | 6
CN(C)c1ccc(C=C2C(=O)OC(C)(C(C)(C)C)OC2=O)cc1 (centres undefined) | 2 | i | 15 | -3
NC(=O)C1CCN(C(=O)c2cccc3ccccc23)CC1 | 1 | i | -1 | 0
Nc1ccn([C@@H]2O[C@H](CNCc3ccc(C#CCCO)cc3)[C@@H](O)[C@H]2O)c(=O)n1 | 45* | i | . | -2
SMILES | CSN deneddyl inh | Rpn11 block | TPT1 inhibitor | HNF4A DNA FP
O=C(COC(=O)c1ccc(S(=O)(=O)NCc2ccco2)cc1)Nc1ccc(Cl)cn1 | 48* | i | -1 | -5
CCCNC(=O)CN1CCN(c2cc3ccccc3c(Cl)n2)CC1 | 100* | i | 1 | -5
Cc1nc(NC(=O)c2ccccc2)sc1-c1cc(C(=O)NCCO)nn1Cc1ccccc1 | 4 | . | . | -3
O=C(Cn1c2[n+](c3ccc(C(F)(F)F)cc31)CCCCC2)Nc1ccccc1 | -5 | i | 0 | 2
COc1ccccc1N(CC(=O)NCc1ccccc1)S(=O)(=O)c1cccs1 | 1 | i | . | 7
CC(=O)Nc1ncc(Sc2ccc([N+](=O)[O-])cc2)s1 | -2 | i | . | -1
O=C(CSc1nnc(CNC(=O)c2ccccc2F)o1)NCc1ccco1 | 40* | i | -1 | 8
CCN1CCN(CCCNC(=O)CNC(=O)c2nn(-c3ccc(OC)cc3OC)c(=O)c3ccccc23)CC1 | 0 | i | 5 | 1
